Calls of active or inactive are those of the source. No cut-off for these calls is given here.
What was measured:
[1] = Tmax in plasma of RT112/luc1 cells implanted athymic nude mouse at 20 mg/kg, po by LC/MS/MS analysis; format: ADME, organism-based; parameters: dose 20 mg/kg, route oral
Outline: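 Female athymic nude mice carrying subcutaneous RT112/luc1 tumors (ca. 300–400 mm3). Dosing was 5 mg/kg iv by tail vein in NMP/PEG200 (1:9) or 20 mg/kg by oral gavage as a suspension in PEG300/D5W (2:1). Groups (n = 4) were sacrificed from 0.083 to 24 h. Plasma and tumor were measured by LC-MS/MS (LOQ 5 ng/mL, 10 ng/g). Noncompartmental analysis used the linear trapezoidal AUC; F was calculated from dose-normalized AUC.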

Tumour [2] = assay: Drug uptake in tumour of nude Rowett rat bearing human RT112 cells at 8.51 mg/kg, po administered as a single dose after 7 hrs by LC-MS/MS analysis; format: ADME, organism-based, Neoplasm, RT-112; parameters: dose 8.51 mg/kg, route oral; conditions: in vivo
Outline: (§1)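 Nude Rowett rats bearing subcutaneous RT112 tumors (n = 4) received a single gavage of monophosphate salt at 4.25 or 8.51 mg/kg free base in acetate buffer pH 4.6/PEG300. Tumors were collected at intervals after dosing, frozen and homogenized in an equal volume of ice-cold PBS. Compound levels were measured by LC-MS/MS (LOQ 3 ng/mL).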

[3] = target: Cyclin-dependent kinase 2 (Homo sapiens, UniProt P24941); assay: Inhibition of recombinant CDK2
Outline: (§2)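 Purified recombinant kinases under optimized conditions, with peptide substrates and ATP at each kinase's Km. Phosphorylation was read out by microfluidic mobility shift, and IC50 values were obtained.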

[4] = target: Tyrosine-protein kinase JAK2 (Homo sapiens, UniProt O60674); assay: Inhibition of recombinant JAK2
Outline: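 Purified recombinant kinases were tested under optimized conditions with peptide substrates. ATP was set at each kinase's Km. Phosphorylation was read out by microfluidic mobility shift, and IC50 values were determined.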

Aurora kinase A = Aurora kinase A (Homo sapiens, UniProt O14965); assay: Inhibition of recombinant Aurora A; outline: as §2
Chain of Aurora kinase A (O14965 whole entry): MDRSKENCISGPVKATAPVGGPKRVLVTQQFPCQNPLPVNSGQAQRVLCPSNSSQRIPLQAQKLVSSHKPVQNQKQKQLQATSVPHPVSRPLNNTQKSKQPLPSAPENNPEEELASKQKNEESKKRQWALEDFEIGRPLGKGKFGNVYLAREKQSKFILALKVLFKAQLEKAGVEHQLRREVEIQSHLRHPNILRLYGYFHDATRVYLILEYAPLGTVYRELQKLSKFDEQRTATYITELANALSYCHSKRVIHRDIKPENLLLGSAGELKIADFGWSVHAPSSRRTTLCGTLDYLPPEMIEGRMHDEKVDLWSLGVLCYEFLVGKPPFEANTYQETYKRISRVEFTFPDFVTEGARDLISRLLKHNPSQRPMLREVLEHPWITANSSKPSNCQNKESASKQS

Tumour [5] = assay: Drug uptake in tumor of nude rowett rat bearing human RT112 cells at 8.51 mg/kg, po administered as a single dose after 3 hrs by LC-MS/MS analysis; format: ADME, organism-based, Neoplasm, RT-112; parameters: dose 8.51 mg/kg, route oral; conditions: in vivo; outline: as §1
[6] = Tmax in Wistar rat at 10 mg/kg, po by LC-MS/MS analysis; format: ADME, organism-based; parameters: dose 10 mg/kg, route oral; conditions: in vivo
Outline: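 Female Wistar rats received 5 mg/kg iv into the femoral vein in NMP/PEG200 (1:9), or the monophosphate salt orally at 10 mg/kg (free base) in acetate buffer pH 4.6/PEG300. Serial sublingual plasma samples were taken from 0.083 to 24 h.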

[7] = target: Rho-associated protein kinase 2 (Homo sapiens, UniProt O75116); assay: Inhibition of recombinant ROCK2
Chain of Rho-associated protein kinase 2 (O75116 whole entry): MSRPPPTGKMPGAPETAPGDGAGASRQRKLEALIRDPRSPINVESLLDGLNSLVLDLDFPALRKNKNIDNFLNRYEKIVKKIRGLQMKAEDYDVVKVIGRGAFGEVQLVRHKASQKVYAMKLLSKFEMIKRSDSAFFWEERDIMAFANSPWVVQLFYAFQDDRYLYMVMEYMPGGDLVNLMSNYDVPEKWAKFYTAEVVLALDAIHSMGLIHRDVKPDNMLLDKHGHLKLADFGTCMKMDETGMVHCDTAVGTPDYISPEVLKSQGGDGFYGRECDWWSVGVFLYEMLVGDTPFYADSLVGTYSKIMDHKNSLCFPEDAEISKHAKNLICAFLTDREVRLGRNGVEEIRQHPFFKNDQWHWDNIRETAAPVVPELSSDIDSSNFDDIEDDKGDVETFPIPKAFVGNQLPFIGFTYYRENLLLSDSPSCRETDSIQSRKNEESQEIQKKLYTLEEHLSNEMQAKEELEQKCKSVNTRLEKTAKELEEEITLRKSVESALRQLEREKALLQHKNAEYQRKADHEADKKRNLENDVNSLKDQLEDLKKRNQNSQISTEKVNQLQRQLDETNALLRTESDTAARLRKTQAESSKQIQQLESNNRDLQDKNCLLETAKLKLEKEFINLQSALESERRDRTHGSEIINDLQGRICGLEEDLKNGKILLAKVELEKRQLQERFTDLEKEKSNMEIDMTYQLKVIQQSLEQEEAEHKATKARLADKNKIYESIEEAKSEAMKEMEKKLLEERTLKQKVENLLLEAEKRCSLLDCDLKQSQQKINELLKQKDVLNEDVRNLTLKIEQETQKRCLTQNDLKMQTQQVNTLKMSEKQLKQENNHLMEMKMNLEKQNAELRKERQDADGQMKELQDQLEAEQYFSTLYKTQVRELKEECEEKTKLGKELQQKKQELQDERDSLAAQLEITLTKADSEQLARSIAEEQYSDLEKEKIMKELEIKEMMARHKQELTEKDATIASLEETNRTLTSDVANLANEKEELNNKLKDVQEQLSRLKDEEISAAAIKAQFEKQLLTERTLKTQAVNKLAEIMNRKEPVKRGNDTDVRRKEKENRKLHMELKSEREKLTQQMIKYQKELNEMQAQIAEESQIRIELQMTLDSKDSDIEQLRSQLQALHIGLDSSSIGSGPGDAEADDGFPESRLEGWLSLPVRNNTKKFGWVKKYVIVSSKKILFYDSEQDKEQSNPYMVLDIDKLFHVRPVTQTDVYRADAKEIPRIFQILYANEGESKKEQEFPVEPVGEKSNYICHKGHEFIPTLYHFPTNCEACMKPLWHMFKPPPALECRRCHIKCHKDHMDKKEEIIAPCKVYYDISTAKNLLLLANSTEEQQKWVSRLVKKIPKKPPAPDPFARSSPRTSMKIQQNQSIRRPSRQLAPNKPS
Outline: (§3)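 Purified recombinant kinases under optimized conditions with peptide substrates. ATP was set at each kinase's Km. Phosphorylation was read by microfluidic mobility-shift separation of substrate and product; IC50 determined.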

Ephrin type-B receptor 4 = Ephrin type-B receptor 4 (Homo sapiens, UniProt P54760); assay: Inhibition of recombinant EPHB4; outline: as §2
Chain of Ephrin type-B receptor 4 (P54760 whole entry): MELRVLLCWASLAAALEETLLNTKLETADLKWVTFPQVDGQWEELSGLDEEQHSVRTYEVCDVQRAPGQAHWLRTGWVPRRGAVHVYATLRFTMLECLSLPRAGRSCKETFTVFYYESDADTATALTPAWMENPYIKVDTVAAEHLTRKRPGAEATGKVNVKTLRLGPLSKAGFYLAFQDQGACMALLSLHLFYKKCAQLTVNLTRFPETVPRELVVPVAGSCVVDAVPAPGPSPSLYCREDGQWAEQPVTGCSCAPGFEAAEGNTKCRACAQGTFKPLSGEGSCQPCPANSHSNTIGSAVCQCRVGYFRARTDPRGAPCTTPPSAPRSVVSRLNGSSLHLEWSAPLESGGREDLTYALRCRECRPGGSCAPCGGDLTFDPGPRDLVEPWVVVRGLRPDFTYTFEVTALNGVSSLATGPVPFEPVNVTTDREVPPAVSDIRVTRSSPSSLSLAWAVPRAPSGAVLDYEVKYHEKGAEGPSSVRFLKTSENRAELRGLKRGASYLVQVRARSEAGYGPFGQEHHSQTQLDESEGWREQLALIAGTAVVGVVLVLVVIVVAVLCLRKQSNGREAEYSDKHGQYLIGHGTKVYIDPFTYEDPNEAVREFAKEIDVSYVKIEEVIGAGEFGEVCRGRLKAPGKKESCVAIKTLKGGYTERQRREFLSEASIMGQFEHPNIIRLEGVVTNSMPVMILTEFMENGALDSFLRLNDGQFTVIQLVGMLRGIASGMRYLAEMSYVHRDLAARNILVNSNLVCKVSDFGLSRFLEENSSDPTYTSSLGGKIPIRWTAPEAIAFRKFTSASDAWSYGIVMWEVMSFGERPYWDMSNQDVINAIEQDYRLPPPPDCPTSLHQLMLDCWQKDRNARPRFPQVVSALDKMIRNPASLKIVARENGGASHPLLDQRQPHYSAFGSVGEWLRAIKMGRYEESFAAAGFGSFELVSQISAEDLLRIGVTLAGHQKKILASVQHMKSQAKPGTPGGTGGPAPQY

[8] = Clearance in Wistar rat at 5 mg/kg, iv by LC-MS/MS analysis; format: ADME, organism-based; parameters: dose 5 mg/kg, route intravenous; conditions: in vivo
Outline: (§4)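 Female Wistar rats received either an iv femoral-vein dose of 5 mg/kg in NMP/PEG200 (1:9) or an oral dose of monophosphate salt at 10 mg/kg (free base) in acetate buffer pH 4.6/PEG300. Plasma was sampled by sublingual bleeding at 0.083–24 h (n = 4 staggered, or n = 3–4 serial). Plasma levels were measured by LC-MS/MS (LOQ 10 ng/mL).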

[9] = target: Tyrosine-protein kinase CSK (Homo sapiens, UniProt P41240); assay: Inhibition of recombinant CSK; outline: as §2
RT-112 = assay: Antitumor activity against human RT112 cells xenografted in athymic nude mouse assessed as tumor stasis at 30 mg/kg, po administered for 12 days; format: functional, organism-based; parameters: dose 30 mg/kg
Outline: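 Female HsdNpa:Athymic Nude-nu mice received RT112/luc1 cells (luciferase retroviral line; about 1–2×10^5 cells) into the bladder lumen. Oral treatment started 14 days after inoculation: suspension in PEG300/D5W (2:1) at 10 or 30 mg/kg/qd for 12 days. Tumor burden was measured by IVIS bioluminescence 10 min after iv D-luciferin. T/C was computed from change in light emission; ANOVA with Dunnett's test.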

Ephrin type-A receptor 4 = Ephrin type-A receptor 4 (Homo sapiens, UniProt P54764); assay: Inhibition of recombinant EPHA4; outline: as §3
Chain of Ephrin type-A receptor 4 (P54764 whole entry): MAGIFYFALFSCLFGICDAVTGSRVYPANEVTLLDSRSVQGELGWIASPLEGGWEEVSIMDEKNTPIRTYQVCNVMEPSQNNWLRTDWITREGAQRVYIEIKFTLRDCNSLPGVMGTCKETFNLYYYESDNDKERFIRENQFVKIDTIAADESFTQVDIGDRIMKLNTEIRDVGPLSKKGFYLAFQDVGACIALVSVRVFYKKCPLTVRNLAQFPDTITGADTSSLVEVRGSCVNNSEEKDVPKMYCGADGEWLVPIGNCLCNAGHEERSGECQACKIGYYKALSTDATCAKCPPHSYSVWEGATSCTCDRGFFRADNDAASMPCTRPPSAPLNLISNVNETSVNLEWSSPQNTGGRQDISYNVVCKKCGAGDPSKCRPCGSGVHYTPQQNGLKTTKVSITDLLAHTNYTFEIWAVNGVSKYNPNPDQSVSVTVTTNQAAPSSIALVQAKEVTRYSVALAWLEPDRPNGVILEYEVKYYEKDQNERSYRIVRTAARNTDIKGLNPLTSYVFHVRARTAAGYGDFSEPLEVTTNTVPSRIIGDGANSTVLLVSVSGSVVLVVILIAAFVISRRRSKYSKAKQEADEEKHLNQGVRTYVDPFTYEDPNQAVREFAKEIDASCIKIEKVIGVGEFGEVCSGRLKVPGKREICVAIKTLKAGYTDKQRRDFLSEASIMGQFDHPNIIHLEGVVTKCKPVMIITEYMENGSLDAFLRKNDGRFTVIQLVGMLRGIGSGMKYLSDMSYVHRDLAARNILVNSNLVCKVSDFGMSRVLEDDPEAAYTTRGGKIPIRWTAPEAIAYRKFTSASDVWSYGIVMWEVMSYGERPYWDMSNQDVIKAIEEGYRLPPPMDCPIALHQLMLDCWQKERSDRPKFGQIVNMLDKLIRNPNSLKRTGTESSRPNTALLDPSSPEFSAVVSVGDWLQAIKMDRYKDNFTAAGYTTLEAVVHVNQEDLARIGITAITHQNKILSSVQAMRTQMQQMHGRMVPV

[10] = Cmax in plasma of RT112/luc1 cells implanted athymic nude mouse at 5 mg/kg, iv by LC/MS/MS analysis; format: ADME, organism-based; parameters: dose 5 mg/kg, route intravenous
Outline: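 Female athymic nude mice carried subcutaneous RT112/luc1 tumors (5×10^6 cells, 50% Matrigel; about 300–400 mm3). Dosing was either 5 mg/kg iv by tail vein in NMP/PEG200 (1:9) or 20 mg/kg oral suspension in PEG300/D5W (2:1). Groups of mice (n = 4) were sacrificed at 0.083–24 h. Plasma and tumor levels were measured by LC-MS/MS (LOQ 5 ng/mL, 10 ng/g).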

Rattus norvegicus [11] = assay: Dose normalized AUC in Wistar rat at 10 mg/kg, po by LC-MS/MS analysis; format: ADME, organism-based; parameters: dose 10 mg/kg, route oral; conditions: in vivo; outline: as §4
[12] = target: Phosphatidylinositol 4,5-bisphosphate 3-kinase catalytic subunit delta isoform (Homo sapiens, UniProt O00329); assay: Inhibition of recombinant PI3Kdelta by luminescent kinase assay
Chain of Phosphatidylinositol 4,5-bisphosphate 3-kinase catalytic subunit delta isoform (O00329 whole entry, canonical isoform): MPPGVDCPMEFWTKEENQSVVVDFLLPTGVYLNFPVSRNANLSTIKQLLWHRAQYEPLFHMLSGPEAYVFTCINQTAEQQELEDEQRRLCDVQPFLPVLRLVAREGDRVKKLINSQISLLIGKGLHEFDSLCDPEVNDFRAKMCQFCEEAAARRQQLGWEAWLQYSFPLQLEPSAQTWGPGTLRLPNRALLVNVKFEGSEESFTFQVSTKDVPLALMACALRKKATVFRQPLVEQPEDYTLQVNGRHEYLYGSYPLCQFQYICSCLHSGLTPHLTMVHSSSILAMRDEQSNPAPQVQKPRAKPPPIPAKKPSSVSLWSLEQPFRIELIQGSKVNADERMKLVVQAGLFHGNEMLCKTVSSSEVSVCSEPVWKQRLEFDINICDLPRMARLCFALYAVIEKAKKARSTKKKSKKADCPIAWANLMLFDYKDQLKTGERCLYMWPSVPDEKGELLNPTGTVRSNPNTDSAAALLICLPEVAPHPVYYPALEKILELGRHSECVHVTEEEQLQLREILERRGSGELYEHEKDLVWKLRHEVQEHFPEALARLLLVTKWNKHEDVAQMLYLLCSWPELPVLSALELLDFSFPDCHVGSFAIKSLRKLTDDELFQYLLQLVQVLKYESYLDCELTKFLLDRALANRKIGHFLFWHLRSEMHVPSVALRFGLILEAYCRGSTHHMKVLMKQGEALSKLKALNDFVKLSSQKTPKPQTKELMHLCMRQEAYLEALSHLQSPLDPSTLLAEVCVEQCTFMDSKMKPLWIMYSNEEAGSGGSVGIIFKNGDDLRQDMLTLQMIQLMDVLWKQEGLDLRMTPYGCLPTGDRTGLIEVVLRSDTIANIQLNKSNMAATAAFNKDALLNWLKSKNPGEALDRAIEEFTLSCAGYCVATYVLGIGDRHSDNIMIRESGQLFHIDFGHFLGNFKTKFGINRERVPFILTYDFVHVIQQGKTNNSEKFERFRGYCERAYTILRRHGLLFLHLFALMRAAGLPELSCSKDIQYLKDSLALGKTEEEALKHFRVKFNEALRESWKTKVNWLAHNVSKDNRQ

Rattus norvegicus [13] = assay: Toxicity in nude Rowett rat xenografted with human RT112 cells assessed as weight loss at 15 mg/kg, po qd administered for 20 days; format: organism-based, RT-112; parameters: dose 15 mg/kg, route oral; conditions: in vivo, 480 h
Outline: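 Female nude Rowett rats carried subcutaneous RT112 tumors (1 × 10^6 cells in Matrigel), starting at about 100 mm3. The monophosphate salt was gavaged daily for 20 days at 5, 10 or 15 mg/kg (free base) in acetate buffer pH 4.6/PEG300 (1:1), n = 8. Body weight and morbidity were monitored; ANOVA with Dunnett's test.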

[14] = Apparent terminal half life in Wistar rat at 5 mg/kg, iv by LC-MS/MS analysis; format: ADME, organism-based; parameters: dose 5 mg/kg, route intravenous; conditions: in vivo, read-out: t1/2 lambda z (converted)
Outline: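 Female Wistar rats. IV: 5 mg/kg into the femoral vein as a solution in NMP/PEG200 (1:9, v/v). Oral: monophosphate salt at 10 mg/kg (free base equivalents) as a solution in acetic acid–acetate buffer pH 4.6/PEG300. Plasma was taken by sublingual bleeding at 0.083–24 h, from staggered groups (n = 4) or one sequentially bled group. Assayed by LC-MS/MS (LOQ 10 ng/mL); noncompartmental analysis.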

[15] = Cmax in Wistar rat at 5 mg/kg, iv after 5 mins by LC-MS/MS analysis; format: ADME, organism-based; parameters: dose 5 mg/kg, route intravenous; conditions: in vivo; outline: as §4
Rattus norvegicus [16] = assay: Inhibition of FGFR autophosphorylation in RT112 tumour bearing nude Rowett rat assessed as decrease in pMAPK concentration at 8.51 mg/kg, po administered as a single dose after 16 hrs by Western blot analysis; format: functional, organism-based; parameters: dose 8.51 mg/kg
Outline: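 RT112 subcutaneous xenografts in female nude Rowett rats (n = 4). Single oral gavage of the monophosphate salt at 4.25 or 8.51 mg/kg (free base equivalents) in acetic acid–acetate buffer pH 4.6/PEG300 (1:1). Tumors were collected at time points up to 24 h, frozen, homogenized and lysed. Western blots probed pFRS2(Tyr196) and pMAPK, with total FRS2, total MAPK or β-tubulin as loading controls.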

Tmax [1]: 1 h | Drug uptake (Tumour [2]): 1.52 nmol/g | IC50 [3]: > 10 µM | IC50 [4]: > 10 µM | IC50 (Aurora kinase A): > 10 µM | Drug uptake (Tumour [5]): 1.96 nmol/g | Tmax [6]: 4 h | IC50 [7]: > 10 µM | IC50 (Ephrin type-B receptor 4): > 10 µM | clearance [8]: 60 mL/min/kg | IC50 [9]: > 10 µM | IC50 (Ephrin type-A receptor 4): > 10 µM | Cmax [10]: 860 nM | AUC/dose (Rattus norvegicus [11]): 0.25 µM·h | IC50 [12]: > 9 µM | half-life [14]: 4.5 h | Cmax [15]: 970 nM
Compound: CCN1CCN(c2ccc(Nc3cc(N(C)C(=O)Nc4c(Cl)c(OC)cc(OC)c4Cl)ncn3)cc2)CC1.O=P(O)(O)O [INFIGRATINIB PHOSPHATE]
Activity (RT-112): Active | Activity (Rattus norvegicus [13]): 9% | inhibition (Rattus norvegicus [16]): Active
